Measured values published in ChEMBL document CHEMBL5038641, “Development of PDE6D and CK1α Degraders through Chemical Derivatization of FPFT-2216” (J Med Chem, 2022).
Activity calls are given as the source filed them. The rule behind the calls is not given here.

Key:
NCI-H358 = assay: Antiproliferative activity against human NCI-H358 cells assessed as reduction in cell viability measured after 3 days by Celltiter-Glo assay; type: functional, cell-based; conditions: for Activity: time 3.0 day; for IC50: NCI-H358, 72 h
Method in brief: (§1)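 Cells grown per supplier recommendations with 10% FBS plus penicillin/streptomycin and mycoplasma-checked. 800 cells per well in 384-well format, dosed the next day at the indicated concentrations; depending on the agent, dosing was once or daily. Viability was read by CellTiter-Glo luminescence after three days of treatment, with a 20 min incubation before reading.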

[1] = target: T1, Protein cereblon/Retinal rod rhodopsin-sensitive cGMP 3',5'-cyclic phosphodiesterase subunit delta (Homo sapiens, UniProt O43924+Q96SW2); assay: Protac activity at CRBN/PDE6D in human Jurkat cells assessed as induction of PDE6D degradation measured after 4 hrs by Immunoblotting analysis; type: cell-based
Method in brief: (§2)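 Jurkat or MM.1S cells given the indicated concentrations, up to 1 µM, for 4 h. RIPA lysates (30 min on ice) with 20 μg protein per lane were separated by SDS-PAGE and transferred to nitrocellulose. Blots were probed for PDE6D, IKZF1 (1:1000), IKZF3 (1:1000) and CK1α, with β-actin control and IRDye fluorescent secondary detection.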

[2] = target: T1, Protein cereblon/Retinal rod rhodopsin-sensitive cGMP 3',5'-cyclic phosphodiesterase subunit delta; assay: Protac activity at CRBN/PDE6D in human MOLT-4 cells assessed as induction of PDE6D degradation at 1 microM measured after 4 hrs by Immunoblotting analysis; type: cell-based
Method in brief: (§3)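 MOLT4 cells treated for 4 h, either at a single 1 µM screening dose or across a concentration series. Lysates were made in RIPA with protease/phosphatase inhibitors, and 20 μg protein was resolved by SDS-PAGE and transferred to nitrocellulose. PDE6D, IKZF1, IKZF3 and CK1α were immunoblotted against β-actin and detected with IRDye secondaries.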
Target sequence in this assay (O43924 whole entry, looked up): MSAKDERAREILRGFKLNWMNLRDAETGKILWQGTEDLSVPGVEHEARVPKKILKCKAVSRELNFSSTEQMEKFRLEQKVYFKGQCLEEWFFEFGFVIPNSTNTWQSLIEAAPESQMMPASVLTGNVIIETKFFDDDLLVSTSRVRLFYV
Target sequence in this assay (Q96SW2 whole entry, looked up): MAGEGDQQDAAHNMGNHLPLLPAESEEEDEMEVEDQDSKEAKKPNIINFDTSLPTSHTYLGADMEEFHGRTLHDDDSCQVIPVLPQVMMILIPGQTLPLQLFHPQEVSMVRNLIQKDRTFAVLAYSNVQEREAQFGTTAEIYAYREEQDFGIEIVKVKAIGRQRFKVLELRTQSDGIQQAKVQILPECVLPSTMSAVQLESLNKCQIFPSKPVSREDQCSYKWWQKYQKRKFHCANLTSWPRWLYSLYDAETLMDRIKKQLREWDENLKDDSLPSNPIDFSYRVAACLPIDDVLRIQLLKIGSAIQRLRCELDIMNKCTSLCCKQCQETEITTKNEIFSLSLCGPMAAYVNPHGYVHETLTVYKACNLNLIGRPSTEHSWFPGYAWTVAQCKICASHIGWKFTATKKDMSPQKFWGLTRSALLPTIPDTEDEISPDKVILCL

[3] = target: T1, Protein cereblon/Retinal rod rhodopsin-sensitive cGMP 3',5'-cyclic phosphodiesterase subunit delta; assay: Protac activity at CRBN/PDE6D in human MOLT-4 cells assessed as induction of PDE6D degradation measured after 4 hrs by Immunoblotting analysis; type: cell-based; method in brief: as §3
PaTu 8988t = assay: Antiproliferative activity against human PaTu 8988t cells assessed as reduction in cell viability measured after 3 days by Celltiter-Glo assay; type: functional, cell-based; conditions: for Activity: time 3.0 day; for IC50: 72 h; method in brief: as §1
AGS = assay: Antiproliferative activity against human AGS cells assessed as reduction in cell viability measured after 3 days by Celltiter-Glo assay; type: functional, cell-based; conditions: for Activity: time 3.0 day; for IC50: 72 h; method in brief: as §1
[4] = target: T2, Cereblon/Casein kinase I alpha (Homo sapiens) (UniProt P48729+Q96SW2); assay: Protac activity at CRBN/CK1alpha in human MOLT-4 cells assessed as induction of CK1alpha degradation at 1 microM measured after 4 hrs by Immunoblotting analysis; type: cell-based; method in brief: as §3
MIA PaCa-2 = assay: Antiproliferative activity against human MIA PaCa-2 cells assessed as reduction in cell viability measured after 3 days by Celltiter-Glo assay; type: functional, cell-based; conditions: for Activity: time 3.0 day; for IC50: MIA PaCa-2, 72 h; method in brief: as §1
[5] = target: T1, Protein cereblon/Retinal rod rhodopsin-sensitive cGMP 3',5'-cyclic phosphodiesterase subunit delta; assay: Protac activity at CRBN/PDE6D in human MM1.S cells assessed as induction of PDE6D degradation measured after 4 hrs by Immunoblotting analysis; type: cell-based; method in brief: as §2
[6] = target: T3, Cereblon/Ikaros (Homo sapiens) (UniProt Q96SW2+Q13422); assay: Protac activity at CRBN/IKZF1 in human MOLT-4 cells assessed as induction of IKZF1 degradation at 1 microM measured after 4 hrs by Immunoblotting analysis; type: cell-based; method in brief: as §3
[7] = target: T4, Protein cereblon/Zinc finger protein Aiolos (Homo sapiens) (UniProt Q96SW2+Q9UKT9); assay: Protac activity at CRBN/IKZF3 in human MOLT-4 cells assessed as induction of IKZF3 degradation at 1 microM measured after 4 hrs by Immunoblotting analysis; type: cell-based; method in brief: as §3
[8] = target: DNA-binding protein Ikaros (Homo sapiens) (UniProt Q13422); assay: Induction of IKZF1 degradation in human CRBN-null MOLT4 cells at 8 to 200 nM incubated for 4 hrs by Immunoblotting analysis; type: cell-based; conditions: MOLT-4, dose 8-200 nM
[9] = target: Retinal rod rhodopsin-sensitive cGMP 3',5'-cyclic phosphodiesterase subunit delta (Homo sapiens) (UniProt O43924); assay: Induction of PDE6D degradation in human CRBN-null MOLT4 cells at 8 to 200 nM incubated for 4 hrs by Immunoblotting analysis; type: cell-based; conditions: MOLT-4, dose 8-200 nM
[10] = target: T4, Protein cereblon/Zinc finger protein Aiolos (Homo sapiens); assay: Protac activity at CRBN/IKZF3 in human MOLT-4 cells assessed as induction of IKZF3 degradation at 250 nM measured after 4 hrs by proteome mass spectrometry
[11] = target: T3, Cereblon/Ikaros (Homo sapiens); assay: Protac activity at CRBN/IKZF1 in human MOLT-4 cells assessed as induction of IKZF1 degradation at 250 nM measured after 4 hrs by proteome mass spectrometry
[12] = target: T3, Cereblon/Ikaros (Homo sapiens); assay: Protac activity at CRBN/IKZF1 in human MOLT-4 cells assessed as induction of IKZF1 degradation measured after 4 hrs by Immunoblotting analysis; type: cell-based; method in brief: as §3
[13] = target: T4, Protein cereblon/Zinc finger protein Aiolos (Homo sapiens); assay: Protac activity at CRBN/IKZF3 in human MOLT-4 cells assessed as induction of IKZF3 degradation measured after 4 hrs by Immunoblotting analysis; type: cell-based; method in brief: as §3
[14] = target: T3, Cereblon/Ikaros (Homo sapiens); assay: Protac activity at CRBN/IKZF1 in human Jurkat cells assessed as induction of IKZF1 degradation measured after 4 hrs by Immunoblotting analysis; type: cell-based; method in brief: as §2
[15] = target: T4, Protein cereblon/Zinc finger protein Aiolos (Homo sapiens); assay: Protac activity at CRBN/IKZF3 in human MM1.S cells assessed as induction of IKZF3 degradation measured after 4 hrs by Immunoblotting analysis; type: cell-based; method in brief: as §2
[16] = target: T2, Cereblon/Casein kinase I alpha (Homo sapiens); assay: Protac activity at CRBN/CK1alpha in human MM1.S cells assessed as induction of CK1alpha degradation at 40 nM measured after 4 hrs by Immunoblotting analysis; type: cell-based; method in brief: as §2
[17] = target: T3, Cereblon/Ikaros (Homo sapiens); assay: Protac activity at CRBN/IKZF1 in human MM1.S cells assessed as induction of IKZF1 degradation measured after 4 hrs by Immunoblotting analysis; type: cell-based; method in brief: as §2
[18] = target: T4, Protein cereblon/Zinc finger protein Aiolos (Homo sapiens); assay: Protac activity at CRBN/IKZF3 in human Jurkat cells assessed as induction of IKZF3 degradation measured after 4 hrs by Immunoblotting analysis; type: cell-based; method in brief: as §2

T4 sequence (Q96SW2 whole entry, looked up): as above
T4 sequence (Q9UKT9 whole entry, looked up): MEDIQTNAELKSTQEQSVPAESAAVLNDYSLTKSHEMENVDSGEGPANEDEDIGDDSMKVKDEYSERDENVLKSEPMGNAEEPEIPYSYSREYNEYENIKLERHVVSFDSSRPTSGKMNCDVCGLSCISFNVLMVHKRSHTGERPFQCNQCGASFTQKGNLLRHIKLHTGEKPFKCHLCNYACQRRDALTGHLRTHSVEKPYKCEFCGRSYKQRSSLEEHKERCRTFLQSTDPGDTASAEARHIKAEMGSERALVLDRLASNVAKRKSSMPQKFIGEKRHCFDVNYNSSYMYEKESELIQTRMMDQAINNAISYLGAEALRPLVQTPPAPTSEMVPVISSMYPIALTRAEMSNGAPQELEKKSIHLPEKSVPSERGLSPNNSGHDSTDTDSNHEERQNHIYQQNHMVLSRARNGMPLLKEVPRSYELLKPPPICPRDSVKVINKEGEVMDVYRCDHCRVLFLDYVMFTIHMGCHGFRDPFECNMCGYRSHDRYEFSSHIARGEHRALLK
T2 sequence (P48729 2-337 limits assumed): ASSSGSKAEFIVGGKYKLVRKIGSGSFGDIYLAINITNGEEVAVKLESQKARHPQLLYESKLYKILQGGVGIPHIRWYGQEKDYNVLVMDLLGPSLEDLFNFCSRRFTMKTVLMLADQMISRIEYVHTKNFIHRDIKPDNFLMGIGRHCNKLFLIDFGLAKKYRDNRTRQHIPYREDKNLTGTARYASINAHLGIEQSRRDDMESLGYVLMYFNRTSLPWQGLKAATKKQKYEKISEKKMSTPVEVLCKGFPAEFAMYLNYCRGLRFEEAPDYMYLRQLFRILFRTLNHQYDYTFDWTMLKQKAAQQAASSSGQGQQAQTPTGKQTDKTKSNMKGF
T2 sequence (Q96SW2 whole entry partner): as the sequence (Q96SW2 whole entry, looked up) above
Retinal rod rhodopsin-sensitive cGMP 3',5'-cyclic phosphodiesterase subunit delta (Homo sapiens), sequence (O43924 whole entry): as the sequence (O43924 whole entry, looked up) above
DNA-binding protein Ikaros (Homo sapiens), sequence (Q13422 whole entry): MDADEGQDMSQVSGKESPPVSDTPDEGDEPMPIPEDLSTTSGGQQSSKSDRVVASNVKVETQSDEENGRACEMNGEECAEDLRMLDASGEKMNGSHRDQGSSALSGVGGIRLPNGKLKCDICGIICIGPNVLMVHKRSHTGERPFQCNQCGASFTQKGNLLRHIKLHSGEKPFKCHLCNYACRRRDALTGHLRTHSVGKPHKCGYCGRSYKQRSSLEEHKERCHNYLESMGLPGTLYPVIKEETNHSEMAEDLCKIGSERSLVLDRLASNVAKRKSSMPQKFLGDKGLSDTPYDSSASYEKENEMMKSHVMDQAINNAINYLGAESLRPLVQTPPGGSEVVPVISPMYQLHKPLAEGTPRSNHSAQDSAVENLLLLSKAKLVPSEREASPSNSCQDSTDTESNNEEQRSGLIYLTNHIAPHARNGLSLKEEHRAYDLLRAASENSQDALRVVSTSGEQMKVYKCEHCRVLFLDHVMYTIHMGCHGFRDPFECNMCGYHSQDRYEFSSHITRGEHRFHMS

Row | Activity [2] | Activity [4] | Activity [6] | Activity [7] | Structure (SMILES) | Activity (NCI-H358) | Activity (PaTu 8988t) | Activity (AGS) | Activity (MIA PaCa-2) | also measured
1 | Active | Active |  |  | O=C1CCC(n2cc(-c3ccsc3)nn2)C(=O)N1 (stereo unspecified) | inactive | inactive | inactive | inactive | DC50 [1]: < 200 nM; DC50 [3]: < 200 nM; DC50 [5]: < 200 nM
2 | inactive | 70% | inactive | inactive | COc1c(-c2cn(C3CCC(=O)NC3=O)nn2)csc1C(=O)NC1CCCC1 (stereo unspecified) |  |  |  |  | 
3 |  |  |  |  | COc1cscc1-c1cn(C2CCC(=O)NC2=O)nn1 (stereo unspecified) | inactive | inactive | inactive | inactive | Activity [8]: inactive; Activity [9]: inactive
4 |  |  |  |  | CNc1nccc(CN([C@H]2CC[C@H](N)CC2)S(=O)(=O)c2ccc(S(=O)(=O)N(Cc3ccc(Cl)cc3)C3CCCC3)cc2)n1 |  |  |  |  | IC50 (NCI-H358): 954 nM; IC50 (PaTu 8988t): 1200 nM; IC50 (AGS): 1200 nM; IC50 (MIA PaCa-2): 507 nM
5 | inactive | 70% | inactive | inactive | COc1c(-c2cn(C3CCC(=O)NC3=O)nn2)csc1C(=O)N1CCCC1 (stereo unspecified) |  |  |  |  | Activity [10]: inactive; Activity [11]: inactive
6 | Active | inactive | inactive | inactive | CSc1cscc1-c1cn(C2CCC(=O)NC2=O)nn1 (stereo unspecified) | inactive | inactive | inactive | inactive | Activity [12]: inactive; Activity [13]: inactive; Activity [1]: Active; Activity [14]: inactive; Activity [3]: Active; Activity [15]: inactive; Activity [16]: 50%; Activity [17]: inactive; Activity [18]: inactive; Activity [5]: Active
7 |  |  |  |  | C=C(F)C(=O)N1CCN(c2nc(OC[C@@H]3CCCN3C)nc3c2CCN(c2cccc4cccc(Cl)c24)C3)C[C@@H]1CC#N [ADAGRASIB] |  |  |  |  | IC50 (NCI-H358): 6 nM; IC50 (PaTu 8988t): 3000 nM; IC50 (AGS): 1400 nM; IC50 (MIA PaCa-2): 4 nM
